The source of these data is PubChem BioAssay AID617 (SRMLSC, 2007).

Molecules are shown by their SMILES. In all, about 1,300 compounds went through this assay and about 1,200 (92%) were called active. So high a share suggests a set chosen from earlier hits. Not all results are given here. Measured potencies and affinities stand elsewhere. Values without a mark were called inactive. No rule for the calls is given here.

The nature of the assay: E. coli ΔtolC antibacterial growth inhibition – strain BW25113 ΔtolC::kan, dose response (AID 617). The following applies: OD615, at 100 µM (top of the series); growth inhibition: at the top concentration. An outline of the steps:
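System – E. coli BW25113 ΔtolC::kan bacteria · Input – inoculum from 1:1000-diluted 1.5 h subculture · Buffer or medium – LB plus kanamycin · Compound – serial dilution series of compound · Timing – bacterial growth with compound for 20 h, 37 °C · Measured by – OD615 · Read-out basis – growth-inhibition IC50 from four-parameter logistic curve, bounds set to 0% and 100% · Benchmarks – chloramphenicol 30 µM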
`O=C(COc1ccc(Cl)cc1)Nc1nc(-c2cccs2)cs1`: the “growth inhibition” value is 4.58%. Then `COc1cc(C(=O)Nc2nc(-c3cccs3)cs2)cc(OC)c1OC`, with -4.94%; and `CC(C)n1c(C(=O)OCC(=O)NCc2ccc3c(c2)OCO3)cc2occc21`, with 2.76% [OD615, at 50 µM]; and `CCOC(=O)c1c(N)sc2c(OC)c(Br)ccc12`, with 6.86%.

On to `O=C(C1CCN(Cc2cc(Cl)ccc2O)CC1)N1CCN(Cc2ccccc2)CC1`, for which the “growth inhibition” value was 17.7%.

For `CCCCCCn1c(CN2CCCC(C)C2)nc2c1c(=O)n(C)c(=O)n2C` (stereo not drawn), the “growth inhibition” value was 13.4%.

Regarding `Cc1ccc(N(CC(=O)Nc2ccc3c(c2)OCCO3)S(=O)(=O)c2c(C)noc2C)cc1`, the “growth inhibition” value is -0.82%.

With `COc1ccccc1N1CCN(C(=O)c2cc(-c3ccc(Br)cc3)on2)CC1`, the “growth inhibition” value is 9.47%. In the case of `COc1ccccc1N1CCN(C(=O)c2oc3cc(C)c(C)cc3c2C)CC1` it was 9.06%. In the case of `Cc1ccc(-c2noc(CCC(=O)N3CCN(c4cccc(C(F)(F)F)c4)CC3)n2)cc1` it was 14.7%. Then `Cc1ccc(-c2nnn(CC(=O)N(Cc3cccs3)C(C(=O)NC(C)(C)C)c3ccco3)n2)o1` (stereo not drawn), with 1.07%; and `Cc1ccc(-c2noc(CN3CCN(c4ccccc4F)CC3)n2)cc1`, with -0.74%. With `C=C(C)COc1ccc(-c2[nH]ncc2-c2ccc(OC)c(OC)c2)c(O)c1`, the “growth inhibition” value was -0.5%. Then `COc1ccc(-c2cnc(N)n2CC2CCCO2)cc1` (stereo not drawn), with 14.5%; and `COc1cc(OC)cc(-n2nnnc2SCC(=O)N2CCCc3ccccc32)c1`, with 19.5%. Then `Cn1c(-c2ccc3c(c2)OCO3)cnc1N`, with -13.1%; and `CCCCCc1c(C)nc(Nc2ccccc2)[nH]c1=O`, with 15.3% [OD615, at 50 µM]. In the case of `Cc1nn(-c2ccccc2)c2[nH]c(=O)c(CNCc3ccc4c(c3)OCO4)cc12` it was -1.75%. For `CCOC(=O)C1(N(CC)CC)Sc2cc(C)ccc2NC1=O` (stereo not drawn), the “growth inhibition” value is -1.68%. In the case of `Cc1cc(=O)oc2c1ccc1oc(/C(=N/O)c3ccccc3)c(C)c12` it was 16.5% [OD615, at 50 µM]; in that of `CN(C)Cc1nc2c(c(=O)[nH]1)C1(CCCCC1)Cc1ccccc1-2`, 11.3%. In the case of `Clc1ccc(Cn2ncc3c(N4CCCCC4)ncnc32)c(Cl)c1` it was 13.9%; in that of `COc1ccc(-c2csc(N(CC3CCCO3)C(=O)c3ccco3)n2)cc1` (stereo not drawn), 9.23%. Then `CN1/C(=C\C(=O)c2cccs2)Sc2ccccc21`, with 13.4%. Take `CCOC(=O)c1ccc(NS(=O)(=O)c2ccc(SC)cc2)cc1`: the “growth inhibition” value is 5.09%.

Regarding `O=C(c1cc(C2CC2)on1)N1CCN(C(c2ccccc2)c2ccccc2)CC1`, the “growth inhibition” value was -3.08%. Then `CC(C)n1c2ccccc2c2nc3ccccc3nc21`, with 10.9%. In the case of `CCOC(=O)C1CCN(Cc2cn[nH]c2-c2ccc(C)cc2)CC1` it was -2.61%.
